# Calls of active or inactive are those of the source. No cut-off for these calls is given here.
# Legend:
# [1] = test system: VCaP; assay: Induction of androgen receptor degradation in human VCaP cells at 100 nM pretreated with MG132 for 2 hrs followed by compound addition and 3 hrs by Western blot analysis; format: functional, cell-based; conditions: time 5.0 hrs
# How it was run: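 LNCaP or VCaP cells pretreated 2 h with DMSO, ARi-12 (10 μM), thalidomide (10 μM), MG-132 (3 μM) or MLN4924 (0.5 μM), then given degrader at 100 nM for 3 h. AR measured by Western blot with GAPDH as loading control.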
# [2] = test system: LNCaP; assay: Downregulation of KLK3 gene expression in human LNCaP cells incubated for 24 hrs by qRT-PCR analysis; format: functional, cell-based; conditions: dose 0.03-30 nM
# How it was run: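 LNCaP cells (RPMI 1640) or VCaP cells (DMEM Glutamax), both with 10% FBS, treated for 24 h. KLK3 mRNA measured by qRT-PCR and calculated by the comparative CT method against GAPDH and vehicle.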
# [3] = Metabolic stability in dog liver microsomes assessed as half life at 1 uM measured upto 45 mins in presence of NADPH by LC-MS/MS analysis; format: ADME, Canis lupus familiaris, Microsome; conditions: 0.75 h
# How it was run: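 Pooled liver microsomes from each species: 1 μM compound with 0.5 mg/mL microsomes and 1.7 mM NADPH in 0.1 M K-phosphate, pH 7.4, 5 mM MgCl2, 37 °C. Sampled at 0, 5, 10, 15, 30 and 45 min with cold ACN quench. No-NADPH incubation as negative control; ketanserin as positive control. LC-MS/MS; half-life from ln(remaining) versus time.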
# [4] = AUC(0 to t) in Beagle dog at 1 mg/kg, iv measured upto 24 hrs by LC-MS/MS analysis; format: ADME, organism-based, Canis lupus familiaris; design: time < 24 hrs, dose 1 mg/kg, route iv; conditions: in vivo
# How it was run: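 Male ICR mice (2 mg/kg), male SD rats (1 mg/kg) or male Beagle dogs (1 mg/kg) given a single intravenous dose in 10% PEG400 + 90% PBS adjusted to pH 8.0 with NaOH.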
# [5] = Volume of distribution at steady state in ICR mouse at 2 mg/kg, iv measured upto 24 hrs by LC-MS/MS analysis; format: ADME, organism-based; conditions: in vivo
# How it was run: (§1)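 Male ICR mice. IV 2 mg/kg and PO 5 mg/kg, both in 10% PEG400 + 90% PBS adjusted to pH 8.0. Plasma sampled to 24 h; F from IV and PO exposure.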
# [6] = Oral bioavailability in ICR mouse at 5 mg/kg measured up to 24 hrs by LC-MS/MS analysis; format: ADME, organism-based; conditions: in vivo; how it was run: as §1
# [7] = Drug concentration in CB17 SCID mouse tumor xenografted with human VCaP cells at 12.5 mg/kg, po measured after 6 hrs by LC-MS/MS analysis; format: ADME, organism-based, Neoplasm; conditions: read-out: Ct
# How it was run: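 SCID mice bearing one VCaP tumour each given a single oral 12.5 mg/kg dose in 100% PEG200. Plasma and tumour tissue collected at 6 and 24 h, 3 mice per time point. Values are mean ± SD.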
# [8] = test system: VCaP; assay: Antitumor activity against human VCaP cells xenografted in CB17 SCID mouse assessed as tumor growth inhibition at 30 mg/kg, po administered for 21 days; format: functional; conditions: 504 h, time 21 day, read-out: TGI
smiles,measurement,setting,value
C[C@H]1CC2(CCN(c3ccc(C(=O)N4CCN(C5CN(c6ccc7c(c6)C(=O)N(C6CCC(=O)NC6=O)C7=O)C5)CC4)cc3)CC2)CN1c1ccc(C#N)c(Cl)c1 (stereo partly drawn),Activity,[1],inactive
same,Activity,[2],Dose-Dependent Effect
same,t1/2,[3],> 1 h
same,AUCt,[4],3240 ng·h/mL
same,Vdss,[5],1.3 L/kg
same,F,[6],53%
same,concentration at 6 h,[7],946 ng/mL
same,inhibition in vivo at 30 mg/kg,[8],80%

# Source: ChEMBL document CHEMBL5331127, “Discovery of ARD-2051 as a Potent and Orally Efficacious Proteolysis Targeting Chimera (PROTAC) Degrader of Androgen Receptor for the Treatment of Advanced Prostate Cancer” (J Med Chem, 2023)
